Here are results for four compounds from publication PMC3227540 (Science translational medicine, 2011).

pKd: −log10 of the molar value. Read-outs that look alike come from different tables or passages of the source.

Assay [1] addresses T1, TTR (Homo sapiens, UniProt P02766). In words: Surface plasmon resonance. As to conditions: SPR. Format: binding. A general note: Surface plasmon resonance follows binding to a sensor surface in real time, without labels.
The target in another assay is COX-1 (Homo sapiens, UniProt P23219). Kind of assay: COX-1 enzymatic inhibition. The settings on record: read-out: COX-1 inhibition. It is filed as biochemical.
Sequence of COX-1 (P23219 24-599): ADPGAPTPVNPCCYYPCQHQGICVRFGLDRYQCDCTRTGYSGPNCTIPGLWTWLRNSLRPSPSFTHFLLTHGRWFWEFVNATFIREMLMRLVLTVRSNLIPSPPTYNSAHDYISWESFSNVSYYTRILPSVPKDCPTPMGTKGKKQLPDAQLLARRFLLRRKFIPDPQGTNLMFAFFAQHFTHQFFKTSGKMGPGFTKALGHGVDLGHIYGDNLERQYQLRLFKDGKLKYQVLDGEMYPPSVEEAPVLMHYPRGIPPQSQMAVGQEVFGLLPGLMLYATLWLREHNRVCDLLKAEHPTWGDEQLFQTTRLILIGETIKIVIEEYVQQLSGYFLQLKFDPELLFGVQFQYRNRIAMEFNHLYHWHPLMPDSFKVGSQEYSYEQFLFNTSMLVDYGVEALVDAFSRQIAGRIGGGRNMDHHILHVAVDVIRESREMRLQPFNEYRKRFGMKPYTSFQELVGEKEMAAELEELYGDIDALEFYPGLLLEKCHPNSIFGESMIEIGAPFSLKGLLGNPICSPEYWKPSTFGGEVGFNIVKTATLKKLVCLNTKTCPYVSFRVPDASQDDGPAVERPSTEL
Another assay deals with AC16 cells. In words: Inhibition of V122I TTR cytotoxicity towards AC16 cells. Format: cell-based, human. As to conditions: TTR and ligands 8 μM.
In the next assay the test system is IMR-32 cells. In words: Inhibition of WT-TTR cytotoxicity towards IMR-32 neuroblastoma cells. It is filed as cell-based, human. The settings on record: fig. S8B.
Another assay deals with serum TTR (Homo sapiens, UniProt P02766). Kind of assay: Stabilization of human serum TTR against acid-mediated denaturation. It is filed as biochemical. The settings on record: 50 μM compound, acid treatment 72 hours.
For assay [2], the target named is T1, TTR. Kind of assay: Fluorescence polarization. As to conditions: competitive displacement of probe 1, apparent binding constant. The essentials: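 Competitive displacement of the fluorescent probe from the TTR thyroxine-binding pocket under physiological conditions. The test compound is titrated from 0.01 to 50 μM, and fluorescence polarization is read at excitation 485 nm and emission 525 nm. The dose-dependent drop in polarization is fitted to give the apparent binding constant, Kapp. Run in triplicate; SD reported.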

The target of another assay is human wild type TTR (Homo sapiens, UniProt P02766). Kind of assay: Isothermal titration calorimetry. The settings on record: two-site binding model; for pKd: ITC. (ITC needs no label: the signal is the heat of the interaction.)
Assay [3] deals with T1, TTR. In words: Acid-mediated TTR amyloidogenesis. It is filed as biochemical. As to conditions: kinetic aggregation assay over 5 days, TTR 3.6 μM, ligand 3.0 μM.

By inhibition is commonly meant the percentage by which the read-out fell short of the control. As to `O=C(O)c1cccnc1Nc1cccc(C(F)(F)F)c1` [niflumic acid], on TTR [1], the “fold lower target residence time than ligand 7” value is ~ 20 x. The inhibition at 10 µM at COX-1 amounted to 94%. Also, in the assay with AC16 cells, the “Rescue of AC16 cell viability from V122I TTR proteotoxicity (in words)” value (“Rescue of AC16 cell viability” for short) was “performed poorly”. In addition, the “Performance against WT-TTR toxicity in IMR-32 cells (in words)” value in the assay with IMR-32 cells is “performed poorly”. Further, on serum TTR, the “% tetramer at 72 hrs (of tetramer present at 0 hours)” value was found to be 11.5%.

As to `O=[N+]([O-])c1cc(O)c(O)c([N+](=O)[O-])c1` [3,5-dinitrocatechol], the “Rescue of AC16 cell viability” value with AC16 cells is “performed poorly”. The “Performance against WT-TTR toxicity in IMR-32 cells (in words)” value in the assay with IMR-32 cells is “performed poorly”. For the same compound, on serum TTR, the “% tetramer at 72 hrs (of tetramer present at 0 hours)” value was 37.6%.

For `O=C(O)Cc1ccccc1Nc1c(Cl)cccc1Cl` [diclofenac], on TTR [2], the Kapp was 4.66 µM. Besides, the “fold lower target residence time than ligand 7” value on TTR [1] is on record as approximately 40 x.

In the case of `O=C(c1cc(O)c(O)c([N+](=O)[O-])c1)c1ccccc1F` [Ro 41-0960], the pKd was 7.82 at human wild type TTR (read-out: Kd1, first site) and 5.70 at human wild type TTR (read-out: Kd2, second site). Moreover, the “ITC binding affinity (in words)” value on human wild type TTR was “low nanomolar affinity”. The “koff, fold faster than ligand 7” value at TTR [1] was ~ 5 x. The “Fibril formation at substoichiometric ligand (in words)” value at TTR [3] is reported as “dramatically slowed fibril formation”. The “Rescue of AC16 cell viability” value in the assay on AC16 cells is “completely rescued”.
